The results in this text go back to ChEMBL document CHEMBL3102858, “Anti-hepatitis C virus dinorditerpenes from the roots of Flueggea virosa” (J Nat Prod, 2014).

The subject of one series is Hepatitis C virus. In words: Antiviral activity against HCV expressing JC1-Luc2A infected in Huh7.5 cells assessed as inhibition of viral infection after 72 hrs by luciferase reporter gene assay. It is filed as functional, organism-based, Hepacivirus hominis. The conditions noted are these: Huh7.5, 72 h. The procedure, abridged: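 Huh7.5 cells were preseeded at 1 × 10^4 cells/well for 24 h, then exposed to JC1-Luc2A reporter HCV (0.1 MOI) for 4 h. The inoculum was removed and the cells washed three times. Fresh medium with compounds was added. After 72 h, luciferase activity was read in cell lysates (Bright-Glo). EC50 is the concentration inhibiting HCVcc infection by 50%.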
In general terms: Reporter assays use an easily measured gene product as a stand-in for the process of interest.

Series [1] is described as follows: Therapeutic index, ratio of IC50 for human Huh7.5 cells to EC50 for HCV. Type of series: cell-based, Huh-7. As to conditions: read-out: Ratio IC50/EC50. The procedure, abridged:
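TI was calculated as IC50/EC50. IC50 came from the 72 h Huh7.5 viability assay and EC50 from the 72 h JC1-Luc2A HCVcc luciferase infection assay.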

A short description of series [2]: Cytotoxicity against human Huh7.5 cells after 72 hrs. Type of series: cell-based. As to conditions: Huh-7, 72 h. The gist of the method: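 Huh7.5 cells, derived from human hepatoma Huh7, were grown in DMEM with 10% heat-inactivated FBS and 1% nonessential amino acids. They were preseeded at 1 × 10^4 cells/well for 24 h, then given serial compound concentrations. Viable cells were measured after 72 h with the CellTiter 96 Aqueous One Solution kit. IC50 is the concentration inhibiting cell growth by 50%.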

SMILES strings stand for the structures.

Usually EC50 stands for the concentration at which the effect is half-maximal. By IC50 is commonly meant the point on the concentration scale where inhibition reaches its midpoint. Lower therefore signals greater potency. Turning to `COc1cc2c(cc1C)C=C[C@@H]1C(C)(C)C(=O)CC[C@@]21C`, in the series with Hepatitis C virus, the EC50 is 47.3 µM. The selectivity ratio in series [1] was 1.7. Besides, the IC50 in series [2] is 81.8 µM.
The like results for `C=C[C@]1(C)C=C2CC[C@H]3C(C)(C)[C@H](O)CC[C@]3(C)[C@H]2C[C@@H]1O` were, in that order, 52.7 µM, 3.2 and 167 µM.
The like results for `COc1cc2c(cc1C)[C@H]1C[C@@H]3C(C)(C)[C@H](O)CC[C@@]23CO1` were, in that order, 7.5 µM, 55.9 and 419 µM.
On the same counts, the results for `COc1cc2c(cc1C)C=C[C@@H]1C(C)(C)[C@H](O)CC[C@@]21C` are 24.9 µM, 2.8 and 70 µM.
As to `COc1cc2c(cc1CO)C=C[C@@H]1C(C)(C)[C@H](O)CC[C@@]21C`, in the series on Hepatitis C virus, the EC50 was found to be 27.4 µM. In addition, the selectivity ratio in series [1] came to 4.6. This molecule displayed an IC50 in series [2] of 125 µM.
The like results for `Cc1cc2c(cc1O)[C@]1(C)CCC(=O)C(C)(C)[C@H]1[C@H](O)C2` were, in that order, 52.8 µM, 5.5 and 292 µM.
With `Cc1cc2c(cc1O)[C@]1(C)CC[C@H](O)C(C)(C)[C@H]1CC2`, in the series on Hepatitis C virus, the EC50 was 12 µM. Also, the selectivity ratio in series [1] came out at 4.5. The molecule further returned an IC50 in series [2] of 54.3 µM.
On to `Cc1cc2c(cc1O)[C@]1(C)CC[C@H](O)C(C)(C)[C@H]1C=C2`, for which the EC50 in the series on Hepatitis C virus was determined as 5.6 µM. The selectivity ratio in series [1] came out at 9.8. Besides, in series [2], it took 54.9 µM to reach half-maximal inhibition (IC50).
For the molecule `C=CCc1ccc(O)c(-c2ccc(O)c(CC=C)c2)c1` [HONOKIOL], in the series with Hepatitis C virus, the EC50 was 9.4 µM. In addition, the selectivity ratio in series [1] was 6.2.
Take `Cc1cc2c(cc1O)[C@]1(C)CCC(=O)C(C)(C)[C@H]1C=C2`: in the series with Hepatitis C virus, the EC50 was 25.5 µM. For the same molecule, the selectivity ratio in series [1] is 3.4. This molecule yielded an IC50 in series [2] of 86.5 µM.
On the same counts, the results for `COc1cc2c(cc1CO)C=C[C@@H]1C(C)(C)[C@@H](O)CC[C@@]21C` are 30.5 µM, 4.9 and 151 µM.
The like results for `COc1cc2c(cc1C)CC[C@@H]1C(C)(C)[C@@]3(O)CC[C@@]21CO3` were, in that order, 6.6 µM, 45 and 297 µM.
The like results for `C=Cc1c(C)c(O)cc2c1CC[C@@H]1C(C)(C)[C@H](O)CC[C@@]21C` [SPRUCEANOL] were, in that order, 5 µM, 10.5 and 52.4 µM.
